# Laboratory results published in ChEMBL document CHEMBL3745678, “Novel β-Carboline/Hydroxamic Acid Hybrids Targeting Both Histone Deacetylase and DNA Display High Anticancer Activity via Regulation of the p53 Signaling Pathway” (J Med Chem, 2015).
# Activity calls are given as the source filed them. No cut-off for these calls is given here.
# Experiments:
# [1] = Acute toxicity in ICR mouse assessed as survival rate at 585.9 mg/kg, ip measured on day 14; format: organism-based; settings: in vivo
# Procedure, shortened: (§1)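 Female ICR mice, single intraperitoneal injection at 585.9, 468.8, […], 300 or 240 mg/kg, or vehicle control, n = 10 per group. Deaths counted at 1 h, 4 h, daily on days 1-4 and over days 5-14. Eating, drinking, body weight and activity observed for 14 days, with survival (%) taken on day 14. LD50 calculated from mortality.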
# [2] = Antitumor activity against human HCT116 cells xenografted in BALB/c mouse assessed as tumor weight at 90 mg/kg, po measured twice per week over 22 days (reference value: 1.38 +/- 0.13 g); format: functional, HCT-116
# HCT-116 [3] = test: Potency index, ratio of SAHA IC50 to compound IC50 for human HCT116 cells; format: functional
# Procedure, shortened: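 HCT116 cells seeded at 10^4 cells/ml and adhered overnight, then treated 48 h over a concentration series with 0.1% DMSO as control. MTT readout; IC50 derived from inhibition % = (1 − OD treated/OD control) × 100, three independent measurements. Index = SAHA IC50 ÷ compound IC50.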
# HCT-116 [4] = test: Induction of apoptosis in human HCT116 cells at 5 uM after 48 hrs by annexin V-FITC/propidium iodide staining-based flow cytometric analysis; format: functional
# Procedure, shortened: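 HCT116 cells cultured overnight, then exposed in triplicate for 48 h to 0.1, 1.0 or 5.0 µM, SAHA 5.0 µM or vehicle. Stained with FITC-Annexin V/PI for 15 min at room temperature.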
# Mus musculus [5] = test: Acute toxicity in ICR mouse assessed as death at 240 to 585.9 mg/kg, ip measured after 1 hr; format: organism-based; settings: in vivo; procedure, shortened: as §1
# [6] = Acute toxicity in ICR mouse assessed as survival rate at 375 mg/kg, ip measured on day 14; format: organism-based; settings: in vivo; procedure, shortened: as §1
# Mus musculus [7] = test: Acute toxicity in ICR mouse assessed as death at 240 to 300 mg/kg, ip measured after 3 days; format: organism-based; settings: in vivo, 72 h; procedure, shortened: as §1
# [8] = Acute toxicity in ICR mouse assessed as survival rate at 468.8 mg/kg, ip measured on day 14; format: organism-based; settings: in vivo; procedure, shortened: as §1
# [9] = Antiproliferative activity against human SW620 cells assessed as cell viability after 48 hrs by MTT assay; format: functional, cell-based; settings: SW-620, 48 h
# [10] = target: Cellular tumor antigen p53 (Homo sapiens) (UniProt P04637); test: Activation of p53 in human HCT116 cell at 0.1 to 5 uM after 12 hrs by western blot analysis; format: cell-based; settings: HCT-116
# Procedure, shortened: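 HCT116 cells exposed 12 h to compound or vehicle, then lysed on ice in PBS with 1% NP-40, 0.5% deoxycholate, 0.1% SDS and protease inhibitors. Up to 50 µg protein run on SDS-PAGE and immunoblotted for phospho-p53 (Ser15), p53 and p21. Bands quantified by densitometry against β-actin; mean ± SD of three experiments.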
# Mus musculus [11] = test: Toxicity in BALB/c mouse xenografted with human HCT116 cells assessed as body weight change at 45 mg/kg, ip measured twice per week over 22 days; format: organism-based, HCT-116; settings: in vivo, 528 h
# Mus musculus [12] = test: Acute toxicity in ICR mouse assessed as death at 240 to 300 mg/kg, ip measured after 5 to 14 days; format: organism-based; settings: in vivo; procedure, shortened: as §1
# Mus musculus [13] = test: Acute toxicity in ICR mouse assessed as abnormality in eating at 240 mg/kg, ip measured for 14 days; format: organism-based; settings: in vivo, 336 h; procedure, shortened: as §1
# HCT-116 [14] = test: Induction of DNA damage in human HCT116 cells assessed as histone H2AX phosphorylation at S139 after 12 hrs by western blot analysis; format: functional, cell-based
# Procedure, shortened: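 DNA-damage marker. HCT116 cells treated 12 h with compound or vehicle. Lysates immunoblotted with anti-H2AX S139ph, and β-actin served as the control. Relative levels were obtained by densitometric scanning; means ± SD of three separate experiments.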
# [15] = Antitumor activity against human HCT116 cells xenografted in BALB/c mouse assessed as tumor growth inhibition at 90 mg/kg, po measured twice per week over 22 days; format: functional; settings: HCT-116, po, 528 h, read-out: TGI
# Mus musculus [16] = test: Acute toxicity in ICR mouse assessed as death at 240 to 375 mg/kg, ip measured after 2 days; format: organism-based; settings: in vivo, 48 h; procedure, shortened: as §1
# Cellular tumor antigen p53 (Homo sapiens), sequence (P04637 whole entry, looked up): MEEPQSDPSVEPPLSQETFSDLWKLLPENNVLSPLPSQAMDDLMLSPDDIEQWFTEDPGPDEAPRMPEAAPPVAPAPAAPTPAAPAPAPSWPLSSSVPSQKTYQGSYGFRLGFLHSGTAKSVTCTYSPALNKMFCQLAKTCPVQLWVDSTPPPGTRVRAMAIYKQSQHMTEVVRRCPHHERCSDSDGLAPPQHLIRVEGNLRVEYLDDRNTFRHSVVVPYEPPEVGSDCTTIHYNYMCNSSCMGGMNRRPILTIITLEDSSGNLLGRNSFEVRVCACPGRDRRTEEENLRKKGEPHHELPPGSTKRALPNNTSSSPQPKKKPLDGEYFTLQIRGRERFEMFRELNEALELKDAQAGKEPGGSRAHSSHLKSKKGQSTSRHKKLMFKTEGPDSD
smiles,measurement,setting,value
COc1ccc(-c2nc(NC(=O)NCCCC(=O)NO)cc3c2[nH]c2ccccc23)cc1,survival at 14 day,[1],30%
same,Activity,[2],0.53 g
same,Ratio IC50,HCT-116 [3],7
same,Activity,HCT-116 [4],73.9%
same,Activity,Mus musculus [5],Non-toxic
same,survival at 14 day,[6],70%
same,Activity,Mus musculus [7],Non-toxic
same,survival at 14 day,[8],50%
same,IC50,[9],940 nM
same,Activity,[10],Active
same,Activity,Mus musculus [11],Non-toxic
same,Activity,Mus musculus [12],Non-toxic
same,Activity,Mus musculus [13],Non-toxic
same,Activity,HCT-116 [14],Dose-dependent effect
same,inhibition in vivo at 90 mg/kg,[15],61.6%
same,Activity,Mus musculus [16],Non-toxic
